ChEMBL document CHEMBL1135458, “Discovery and biological evaluation of a new family of potent modulators of multidrug resistance: reversal of multidrug resistance of mouse lymphoma cells by new natural jatrophane diterpenoids isolated from Euphorbia species” (2002)

Assays:
Assay type in all cases: functional
[1] = test system: Lymphoma cell line; experiment: Ability to reverse the multidrug resistance (MDR) of mouse Lymphoma cells, FL-1at 20 ug/mL; set-up: reference not given here
Procedure, shortened: (§1)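 L5178 mouse T-cell lymphoma cells carrying the MDR1 gene (via pHa MDR1/A retrovirus, kept under 60 ng/mL colchicine), with the L5178Y parent line. Cells grown in McCoy's 5A with 10% heat-inactivated horse serum. Cells at 2 × 10^6/mL in serum-free medium were given compound (1.0 mg/mL DMSO stock) for 10 min at room temperature. Rhodamine 123 (5.2 µM final) was then added for 20 min at 37 °C. Cells were washed twice, resuspended in PBS, and read by flow cytometry for FSC, SSC and FL-1.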

[2] = test system: Lymphoma cell line; experiment: Ability to reverse the multidrug resistance (MDR) of mouse Lymphoma cells, FL-1at 2 ug/mL; set-up: reference not given here; procedure, shortened: as §1
[3] = test system: Lymphoma cell line; experiment: Ability to reverse the multidrug resistance (MDR) of mouse Lymphoma cells, fluorescence activity ratio at 20 ug/mL.
Procedure, shortened: (§2)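 Rhodamine 123 accumulation by flow cytometry. MDR1-transduced L5178 mouse lymphoma cells and parental L5178Y cells at 2 × 10^6/mL in serum-free McCoy's 5A. Compound from DMSO stock for 10 min at room temperature, then 5.2 µM rhodamine 123 for 20 min at 37 °C, with two washes. Activity ratio: treated/untreated fluorescence of MDR cells divided by treated/untreated fluorescence of parental cells.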

[4] = test system: Lymphoma cell line; experiment: Ability to reverse the multidrug resistance (MDR) of mouse Lymphoma cells, by shrinkage (FSC) at 2 ug/mL.; procedure, shortened: as §1
[5] = test system: Lymphoma cell line; experiment: Ability to reverse the multidrug resistance (MDR) of mouse Lymphoma cells, by Granulation (SSC) at 2 ug/mL.; procedure, shortened: as §1
[6] = test system: Lymphoma cell line; experiment: Ability to reverse the multidrug resistance (MDR) of mouse Lymphoma cells, by shrinkage (FSC) at 20 ug/mL.; procedure, shortened: as §1
[7] = test system: Lymphoma cell line; experiment: Ability to reverse the multidrug resistance (MDR) of mouse Lymphoma cells, fluorescence activity ratio at 2 ug/mL.; procedure, shortened: as §2
[8] = test system: Lymphoma cell line; experiment: Ability to reverse the multidrug resistance (MDR) of mouse Lymphoma cells, by Granulation (SSC) at 20 ug/mL.; procedure, shortened: as §1
[9] = test system: Lymphoma cell line; experiment: Ability to reverse the multidrug resistance (MDR) of mouse Lymphoma cells, by Granulation (SSC) at 4 ug/mL.; procedure, shortened: as §1
[10] = test system: Lymphoma cell line; experiment: Ability to reverse the multidrug resistance (MDR) of mouse Lymphoma cells, by shrinkage (FSC) at 4 ug/mL.; procedure, shortened: as §1
[11] = test system: Lymphoma cell line; experiment: Ability to reverse the multidrug resistance (MDR) of mouse Lymphoma cells, FL-1at 4 ug/mL; procedure, shortened: as §1
[12] = test system: Lymphoma cell line; experiment: Ability to reverse the multidrug resistance (MDR) of mouse Lymphoma cells, fluorescence activity ratio at 4 ug/mL.; procedure, shortened: as §2
[13] = test system: Lymphoma cell line; experiment: Ability to reverse the multidrug resistance (MDR) of mouse Lymphoma cells, FL-1at 5 ug/mL; procedure, shortened: as §1
[14] = test system: Lymphoma cell line; experiment: Ability to reverse the multidrug resistance (MDR) of mouse Lymphoma cells, by shrinkage (FSC) at 5 ug/mL.; procedure, shortened: as §1
[15] = test system: Lymphoma cell line; experiment: Ability to reverse the multidrug resistance (MDR) of mouse Lymphoma cells, fluorescence activity ratio at 5 ug/mL.; procedure, shortened: as §2
[16] = test system: Lymphoma cell line; experiment: Ability to reverse the multidrug resistance (MDR) of mouse Lymphoma cells, by Granulation (SSC) at 5 ug/mL.; procedure, shortened: as §1

| Compound | FL-1 [1] | FL-1 [2] | Fluorescence activity ratio [3] | FSC [4] | SSC [5] | FSC [6] | Fluorescence activity ratio [7] | SSC [8] | SSC [9] | FSC [10] | FL-1 [11] | Fluorescence activity ratio [12] | FL-1 [13] | FSC [14] | Fluorescence activity ratio [15] | SSC [16] |
| --- | --- | --- | --- | --- | --- | --- | --- | --- | --- | --- | --- | --- | --- | --- | --- | --- |
| CC(=O)O[C@@H]1[C@@H](OC(C)=O)C(C)(C)/C=C/[C@H](C)C(=O)[C@@]2(OC(C)=O)C[C@@H](C)[C@H](OC(=O)c3ccccc3)/C2=C\[C@](C)(O)[C@@H]1OC(C)=O | 401.98 | 532.78 | 6.7 | 562.62 | 237.88 | 565.55 | 8.87 | 232.7 |  |  |  |  |  |  |  |  |
| CC(=O)O[C@@H]1[C@@H](OC(C)=O)C(C)(C)/C=C/[C@H](C)C(=O)C2(OC(C)=O)C[C@@](C)(O)[C@H](OC(=O)c3ccccc3)/C2=C\[C@](C)(OC(C)=O)[C@@H]1OC(C)=O (stereo partly drawn) | 764.3 | 525.32 | 12.73 | 558.57 | 235.31 | 555.8 | 8.75 | 231.39 |  |  |  |  |  |  |  |  |
| C=C1[C@H](OC(C)=O)[C@@H](O)[C@@H](OC(=O)c2cccnc2)C(C)(C)/C=C/[C@H](C)[C@H](OC(C)=O)[C@@]2(O)C[C@@](C)(OC(C)=O)[C@H](OC(=O)c3ccccc3)[C@@H]2[C@H]1OC(C)=O | 878.14 | 155.62 | 71.98 | 632.81 | 301.64 | 636.35 | 12.75 | 291.38 |  |  |  |  |  |  |  |  |
| C=C1[C@H](OC(=O)C(C)C)[C@H](OC(=O)C(C)C)[C@@H](OC(C)=O)C(C)(C)[C@@H]2O[C@H]2[C@@H](C)C(=O)[C@@]2(OC(C)=O)C[C@@](C)(OC(C)=O)[C@H](OC(C)=O)[C@@H]2[C@H]1OC(C)=O | 34.14 | 31.98 | 3.96 | 659.4 | 165.11 | 667.76 | 3.71 | 176.12 |  |  |  |  |  |  |  |  |
| C=C1[C@H](OC(=O)C(C)C)[C@@H](O)[C@@H](OC(C)=O)C(C)(C)/C=C/[C@H](C)[C@H](OC(C)=O)[C@@]2(O)C[C@@](C)(OC(C)=O)[C@H](OC(=O)c3ccccc3)[C@@H]2[C@H]1OC(C)=O |  | 90.12 |  | 625.31 | 333.78 |  | 6.3 |  | 335.77 | 638.02 | 32.37 | 2.26 |  |  |  |  |
| CC(=O)O[C@@H]1[C@@H](OC(C)=O)C(C)(C)/C=C/[C@H](C)[C@H](OC(C)=O)[C@@]2(OC(C)=O)C[C@@H](C)[C@H](OC(=O)c3ccccc3)[C@@H]2/C=C(\C)[C@@H]1O | 299.93 | 180.81 | 34.79 | 653.55 | 165.87 | 654.67 | 20.98 | 167.73 |  |  |  |  |  |  |  |  |
| C=C1[C@H](OC(C)=O)[C@@H](OC(C)=O)[C@@H](OC(C)=O)C(C)(C)/C=C/[C@H](C)[C@H](OC(C)=O)[C@@]2(O)C[C@@](C)(OC(C)=O)[C@H](OC(=O)c3ccccc3)[C@@H]2[C@H]1OC(C)=O | 888.3 | 505.23 | 29.48 | 577.39 | 239.85 | 587.54 | 16.77 | 239.54 |  |  |  |  |  |  |  |  |
| C=C1[C@H](OC(C)=O)CC(=O)C(C)(C)/C=C/[C@@H](C)C(=O)[C@@]2(OC(C)=O)C[C@@](C)(OC(C)=O)[C@H](OC(C)=O)[C@@H]2[C@H]1OC(C)=O [ESULATIN B] | 95.54 | 31.47 | 7.83 | 642.45 | 313.58 | 631.19 | 2.58 | 307.84 |  |  |  |  |  |  |  |  |
| CC(=O)O[C@@H]1[C@@H](OC(C)=O)C(C)(C)/C=C/[C@H](C)C(=O)[C@@]2(OC(C)=O)C[C@@H](C)[C@H](OC(=O)c3ccccc3)/C2=C\[C@](C)(OC(C)=O)[C@@H]1OC(C)=O | 965.2 | 634.88 | 16.08 | 561.94 | 238.57 | 563.73 | 10.57 | 228.49 |  |  |  |  |  |  |  |  |
| COc1ccc(CCN(C)CCCC(C#N)(c2ccc(OC)c(OC)c2)C(C)C)cc1OC (stereo not drawn) [VERAPAMIL] |  |  |  |  |  |  |  |  |  |  |  |  | 170.3 | 569.63 | 8.27 | 177.48 |
| C=C1[C@H](OC(C)=O)C[C@@H](OC(=O)c2cccnc2)C(C)(C)/C=C/[C@@H](C)C(=O)[C@@]2(OC(C)=O)C[C@H](C)[C@H](OC(C)=O)[C@@H]2[C@H]1OC(C)=O | 906.08 | 423.87 | 74.27 | 634.95 | 300.61 | 640.31 | 34.74 | 297.54 |  |  |  |  |  |  |  |  |
| C=C1[C@H](OC(=O)C(C)C)[C@@H](OC(C)=O)[C@@H](OC(C)=O)C(C)(C)/C=C/[C@@H](C)C(=O)[C@@]2(OC(C)=O)C[C@@](C)(OC(C)=O)[C@H](OC(C)=O)[C@@H]2[C@H]1OC(C)=O | 444.35 | 166.44 | 14.75 | 589.78 | 246.26 | 620.4 | 5.52 | 254.87 |  |  |  |  |  |  |  |  |
| C=C1[C@H](OC(C)=O)C[C@@H](OC(C)=O)C(C)(C)/C=C/[C@@H](C)C(=O)[C@@]2(OC(C)=O)C[C@@](C)(OC(C)=O)[C@H](OC(C)=O)[C@@H]2[C@H]1OC(C)=O [ESULATIN D] |  | 35.43 |  | 626.3 | 336.52 |  | 2.47 |  | 339.15 | 638.32 | 57.73 | 4.03 |  |  |  |  |
| CC(=O)O[C@@H]1[C@@H](OC(C)=O)C(C)(C)/C=C/[C@H](C)[C@H](OC(C)=O)[C@@]2(OC(C)=O)C[C@H](C)[C@H](OC(=O)c3ccccc3)/C2=C\[C@](C)(O)[C@@H]1OC(C)=O | 41.9 | 37.12 | 4.86 | 641.56 | 166.49 | 658.03 | 4.31 | 175.29 |  |  |  |  |  |  |  |  |
